Test results published in the M2OR odorant receptor database.

What was measured:
Settings in all cases: stereoisomer not certain
[1] = biological target: T1, UniProt Q7TRX0
T1 sequence (whole entry): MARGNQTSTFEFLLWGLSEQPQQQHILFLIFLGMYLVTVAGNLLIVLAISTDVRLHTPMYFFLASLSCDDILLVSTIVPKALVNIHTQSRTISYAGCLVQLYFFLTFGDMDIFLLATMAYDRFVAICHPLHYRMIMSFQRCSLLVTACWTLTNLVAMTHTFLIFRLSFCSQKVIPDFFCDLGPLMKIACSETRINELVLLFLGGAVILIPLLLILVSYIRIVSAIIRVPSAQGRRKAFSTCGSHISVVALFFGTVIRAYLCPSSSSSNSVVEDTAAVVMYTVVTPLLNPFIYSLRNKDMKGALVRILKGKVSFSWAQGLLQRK
How it was run: (§1)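 Values were gathered from published papers (main text and supplementary material), with extra details requested from the original authors when needed, and checked for typos and inconsistencies. Each receptor–molecule pair is called responsive (active) if the original authors judged the measured signal statistically different from baseline, and non-responsive (inactive) otherwise. Assay methods varied by source, often transient mammalian cell-line luciferase assays. Recorded details include cell line, G-protein, co-transfected protein and tags.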

[2] = biological target: T2, UniProt Q8VF43
T2 sequence (whole entry): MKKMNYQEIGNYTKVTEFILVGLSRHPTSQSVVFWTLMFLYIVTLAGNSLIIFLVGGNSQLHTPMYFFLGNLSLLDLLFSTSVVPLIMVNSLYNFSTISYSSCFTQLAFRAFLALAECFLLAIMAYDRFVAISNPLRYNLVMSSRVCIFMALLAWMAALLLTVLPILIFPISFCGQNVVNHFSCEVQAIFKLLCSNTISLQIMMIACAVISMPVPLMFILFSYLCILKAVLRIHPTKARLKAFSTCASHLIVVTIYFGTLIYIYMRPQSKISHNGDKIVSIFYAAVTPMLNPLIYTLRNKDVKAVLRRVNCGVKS
How it was run: as §1

[3] = biological target: T3, UniProt Q8VF52
T3 sequence (whole entry): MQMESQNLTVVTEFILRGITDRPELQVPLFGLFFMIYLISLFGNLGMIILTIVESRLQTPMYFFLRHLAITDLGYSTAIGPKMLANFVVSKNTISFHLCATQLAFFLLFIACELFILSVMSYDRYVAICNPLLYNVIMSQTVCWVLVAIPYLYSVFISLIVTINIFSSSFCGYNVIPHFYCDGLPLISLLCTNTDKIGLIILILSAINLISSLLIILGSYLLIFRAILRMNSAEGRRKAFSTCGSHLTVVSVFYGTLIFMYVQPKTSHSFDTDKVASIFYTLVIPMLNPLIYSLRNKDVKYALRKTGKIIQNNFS
How it was run: as §1

[4] = biological target: T4, UniProt Q8VFM8
T4 sequence (whole entry): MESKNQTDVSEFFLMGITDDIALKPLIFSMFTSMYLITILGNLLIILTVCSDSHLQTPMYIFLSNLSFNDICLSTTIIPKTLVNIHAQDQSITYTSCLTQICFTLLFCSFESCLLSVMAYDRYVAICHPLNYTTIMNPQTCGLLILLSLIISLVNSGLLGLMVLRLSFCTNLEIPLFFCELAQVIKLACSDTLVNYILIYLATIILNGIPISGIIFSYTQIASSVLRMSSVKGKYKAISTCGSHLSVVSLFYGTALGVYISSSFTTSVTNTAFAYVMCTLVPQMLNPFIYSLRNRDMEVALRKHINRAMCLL
How it was run: as §1

[5] = biological target: T5, UniProt Q7TRW1
T5 sequence (whole entry): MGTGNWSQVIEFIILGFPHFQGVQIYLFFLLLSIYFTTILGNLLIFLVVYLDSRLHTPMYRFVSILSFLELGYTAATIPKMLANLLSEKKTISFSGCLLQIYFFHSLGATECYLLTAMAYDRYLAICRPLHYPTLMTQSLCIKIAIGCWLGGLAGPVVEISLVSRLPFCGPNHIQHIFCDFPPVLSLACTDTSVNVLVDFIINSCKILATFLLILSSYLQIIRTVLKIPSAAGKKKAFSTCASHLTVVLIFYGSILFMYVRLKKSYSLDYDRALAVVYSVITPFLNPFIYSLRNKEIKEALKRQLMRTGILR
How it was run: as §1

[6] = biological target: T6, UniProt Q8VEU7
T6 sequence (whole entry): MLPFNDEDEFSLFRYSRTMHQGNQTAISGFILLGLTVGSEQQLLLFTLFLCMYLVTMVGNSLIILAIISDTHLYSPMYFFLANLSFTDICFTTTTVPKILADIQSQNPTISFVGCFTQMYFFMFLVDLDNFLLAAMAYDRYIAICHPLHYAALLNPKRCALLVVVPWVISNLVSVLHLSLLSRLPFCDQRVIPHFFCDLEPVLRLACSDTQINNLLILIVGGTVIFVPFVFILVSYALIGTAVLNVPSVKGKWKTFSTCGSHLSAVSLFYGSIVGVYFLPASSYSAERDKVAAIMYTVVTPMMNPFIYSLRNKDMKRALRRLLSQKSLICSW
How it was run: as §1

[7] = biological target: T7, UniProt Q8VF05
T7 sequence (whole entry): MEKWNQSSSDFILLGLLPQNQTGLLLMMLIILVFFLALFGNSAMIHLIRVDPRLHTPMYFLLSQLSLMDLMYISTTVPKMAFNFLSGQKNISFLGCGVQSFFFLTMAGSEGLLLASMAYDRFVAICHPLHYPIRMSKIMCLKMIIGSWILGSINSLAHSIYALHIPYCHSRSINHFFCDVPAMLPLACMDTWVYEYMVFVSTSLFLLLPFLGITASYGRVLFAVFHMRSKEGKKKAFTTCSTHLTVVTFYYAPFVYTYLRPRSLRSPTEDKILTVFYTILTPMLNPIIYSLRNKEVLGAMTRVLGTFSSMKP
How it was run: as §1

[8] = biological target: T8, UniProt Q8VF24
T8 sequence (whole entry): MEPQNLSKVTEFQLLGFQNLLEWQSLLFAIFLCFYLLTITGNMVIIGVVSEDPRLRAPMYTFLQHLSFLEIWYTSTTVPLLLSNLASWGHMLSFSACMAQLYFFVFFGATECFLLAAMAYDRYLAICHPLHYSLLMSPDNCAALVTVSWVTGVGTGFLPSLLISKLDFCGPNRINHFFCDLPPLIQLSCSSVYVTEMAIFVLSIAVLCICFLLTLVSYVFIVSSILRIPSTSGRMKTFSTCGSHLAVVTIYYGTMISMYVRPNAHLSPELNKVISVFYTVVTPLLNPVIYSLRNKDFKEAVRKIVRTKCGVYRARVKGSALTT
How it was run: as §1

[9] = biological target: T9, UniProt Q8VF44
T9 sequence (whole entry): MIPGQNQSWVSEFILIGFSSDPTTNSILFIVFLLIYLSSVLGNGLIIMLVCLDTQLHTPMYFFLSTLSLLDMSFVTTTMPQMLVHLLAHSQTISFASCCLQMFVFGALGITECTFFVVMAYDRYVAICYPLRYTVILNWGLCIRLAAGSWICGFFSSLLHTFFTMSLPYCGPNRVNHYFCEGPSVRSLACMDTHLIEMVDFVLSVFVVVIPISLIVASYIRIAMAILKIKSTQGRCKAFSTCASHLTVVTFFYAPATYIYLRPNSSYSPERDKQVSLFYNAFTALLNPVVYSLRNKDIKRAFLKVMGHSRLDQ
How it was run: as §1

[10] = biological target: T10, UniProt Q8VFG6
T10 sequence (whole entry): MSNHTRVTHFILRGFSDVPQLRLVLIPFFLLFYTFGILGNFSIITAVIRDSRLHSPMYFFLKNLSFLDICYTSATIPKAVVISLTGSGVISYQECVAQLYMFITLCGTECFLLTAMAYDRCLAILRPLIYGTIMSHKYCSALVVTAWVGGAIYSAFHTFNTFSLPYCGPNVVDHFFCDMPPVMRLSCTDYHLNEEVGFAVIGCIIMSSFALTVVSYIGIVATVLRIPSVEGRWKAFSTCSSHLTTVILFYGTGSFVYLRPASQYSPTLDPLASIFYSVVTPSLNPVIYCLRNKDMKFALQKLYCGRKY
How it was run: as §1

[11] = biological target: UniProt Q8VF06
Sequence of UniProt Q8VF06 (Q8VF06 as listed by the source): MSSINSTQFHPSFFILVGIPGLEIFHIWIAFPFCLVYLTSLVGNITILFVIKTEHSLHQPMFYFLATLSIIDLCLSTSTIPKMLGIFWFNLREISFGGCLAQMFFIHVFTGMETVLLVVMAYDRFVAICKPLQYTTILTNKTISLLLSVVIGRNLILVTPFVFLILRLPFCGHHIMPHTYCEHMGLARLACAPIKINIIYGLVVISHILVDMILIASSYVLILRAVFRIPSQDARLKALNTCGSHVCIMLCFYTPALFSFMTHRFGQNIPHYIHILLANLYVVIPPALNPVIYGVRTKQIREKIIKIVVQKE
How it was run: as §1

| SMILES | odorant receptor agonist call [1] | odorant receptor agonist call [2] | odorant receptor agonist call [3] | odorant receptor agonist call [4] | odorant receptor agonist call [5] | odorant receptor agonist call [6] | odorant receptor agonist call [7] | odorant receptor agonist call [8] | odorant receptor agonist call [9] | odorant receptor agonist call [10] | odorant receptor agonist call [11] |
| --- | --- | --- | --- | --- | --- | --- | --- | --- | --- | --- | --- |
| CCCCCCCOC(=O)C(C)C | inactive | inactive | inactive | inactive |  |  |  |  |  |  |  |
| Cc1ccc(C(C)C)cc1 | inactive | inactive | inactive | inactive |  |  |  |  |  |  |  |
| COC(OC)c1ccccc1 | inactive | inactive | inactive | inactive |  |  |  |  |  |  |  |
| CCCCC(C)=O | inactive | inactive | inactive | inactive | inactive | inactive | active | inactive | inactive | inactive |  |
| CCCCCC(C=O)=Cc1ccccc1 | inactive | inactive | active | inactive |  |  |  |  |  |  |  |
| CCCCCC=O | inactive | inactive | inactive | inactive | inactive | inactive | active | inactive | inactive | inactive |  |
| CCCCC=O | inactive | inactive | inactive | inactive |  |  |  |  |  |  | inactive |
| CCC(=O)O | inactive | inactive | inactive | inactive | inactive | inactive | inactive | inactive | inactive | inactive |  |
| CCCC(=O)C(C)=O | inactive | inactive | inactive | inactive | inactive | inactive | active | inactive | inactive | inactive |  |
| C=C(C)C1CC=C(C)CC1 (stereo not given) | inactive | inactive | inactive | inactive |  |  |  |  |  |  |  |
| CCCCCCCCCS | inactive | inactive | inactive | inactive | inactive | inactive | inactive | inactive | inactive | inactive |  |
| CCOC(=O)C(C)C | inactive | inactive | inactive | inactive | inactive | inactive | active | inactive | inactive | inactive |  |
| OCCCCCCCCCO | inactive | inactive | inactive | inactive |  |  |  |  |  |  |  |
| C=CC(=C)CCC=C(C)CCC=C(C)C | inactive | inactive | inactive | inactive |  |  |  |  |  |  |  |
| C=C(C)C1CCC(C)C(=O)C1 (stereo not given) | inactive | inactive | active | inactive | inactive | inactive | active | inactive | inactive | inactive |  |
| CC(C)CS | inactive | inactive | inactive | inactive |  |  |  |  |  |  |  |
| CCCCCCCCCC(=O)[O-].[H+] | inactive | inactive | inactive | inactive | inactive | inactive | inactive | inactive | inactive | inactive |  |
| OCCc1ccccc1 | inactive | inactive | inactive | inactive |  |  |  |  |  |  |  |
| CCCC(C)=O |  |  | inactive |  | inactive | inactive | active | inactive | inactive | inactive | inactive |
| CC1CC=CCCCCCCCCCC(=O)C1 (stereo not given) | inactive | inactive | inactive | inactive |  |  |  |  |  |  |  |
| CCCCCC(=O)CC | active | inactive | inactive | inactive | inactive | inactive | active | inactive | inactive | inactive |  |
| C1CCOCC1 | inactive | inactive | inactive | inactive |  |  |  |  |  |  |  |
| CCCCCOC(=O)CCC | inactive | inactive | inactive | inactive |  |  |  |  |  |  |  |
| CCCCOC(=O)C(C)OC(=O)CCC (stereo not given) |  |  | inactive |  | inactive | inactive | inactive | inactive | inactive | inactive |  |
| CCCCCCCCCCCO | inactive | inactive | inactive | inactive |  |  |  |  |  |  | active |
| CC(=O)Oc1ccccc1 | inactive | inactive | inactive | inactive | inactive | inactive | inactive | inactive | inactive | inactive |  |
| C=C(C)C1CCC2(C)OC2C1 (stereo not given) | inactive | inactive | inactive | inactive |  |  |  |  |  |  |  |
| CSSCc1ccco1 | inactive | inactive | inactive | inactive |  |  |  |  |  |  |  |
| CC=C(C)C=O | inactive | inactive | inactive | inactive |  |  |  |  |  |  |  |
